In ChEMBL document CHEMBL4689842, “EUbOPEN Chemogenomics Library wave 1” (2021):

Tested on: Fibroblast
Experiment: Multiplex assay against human fibroblast
Format: toxicity, cell-based
Procedure, shortened: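 Cells were classed with CellPathfinder machine-learning gating, first as Hoechst high-intensity objects or normal cells, then (normal cells) as healthy, pyknosed or fragmented nuclei, and finally (pyknosed cells) as mitotic or apoptotic. Staining of live cells at seeding used Hoechst33342, BioTracker Green Microtubule Cytoskeleton Dye, MitoTracker Red and Annexin V Alexa Fluor 680, with imaging on a CQ1 microscope at 37°C and 5% CO2 after compound addition. Tubulin, mitochondrial-mass and membrane-permeability phenotypes are per cents of healthy-nucleus cells.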

[1] = 12 h, 1 µM, compound concentration 1 uM, replicate 1
[2] = 12 h, 1 µM, compound concentration 1 uM, replicate 2
[3] = 12 h, 10 µM, compound concentration 10 uM, replicate 1
[4] = 12 h, 10 µM, compound concentration 10 uM, replicate 2
[5] = 24 h, 1 µM, compound concentration 1 uM, replicate 1
[6] = 24 h, 1 µM, compound concentration 1 uM, replicate 2
[7] = 24 h, 10 µM, compound concentration 10 uM, replicate 1
[8] = 24 h, 10 µM, compound concentration 10 uM, replicate 2
[9] = 48 h, 1 µM, compound concentration 1 uM, replicate 1
[10] = 48 h, 1 µM, compound concentration 1 uM, replicate 2
[11] = 48 h, 10 µM, compound concentration 10 uM, replicate 1
[12] = 48 h, 10 µM, compound concentration 10 uM, replicate 2

Cl.O=c1c2cccn2c2ccccc2n1CCCN1CCC(c2ccc(Cl)cc2)CC1
Population Apoptotic (%) [1]: 68%
Population Fragmented Nuclei (%) [1]: 21%
Population Healthy Nuclei (%) [1]: 61%
Population Hoechst High Intensity Objects (%) [1]: 12%
Population Membrane Permeable-Phenotype (%) [1]: 10%
Population Mitochondria Different-Phenotype (%) [1]: 15%
Population Mitotic Cells (%) [1]: 31%
Population Normal (%) [1]: 87%
Population Pyknosed Nuclei (%) [1]: 17%
Population Tubulin-Different-Phenotype (%) [1]: 40%
Total Cell Count [1]: 123
Population Apoptotic (%) [2]: 60%
Population Fragmented Nuclei (%) [2]: 16%
Population Healthy Nuclei (%) [2]: 73%
Population Hoechst High Intensity Objects (%) [2]: 8%
Population Membrane Permeable-Phenotype (%) [2]: 0%
Population Mitochondria Different-Phenotype (%) [2]: 56%
Population Mitotic Cells (%) [2]: 40%
Population Normal (%) [2]: 91%
Population Pyknosed Nuclei (%) [2]: 9%
Population Tubulin-Different-Phenotype (%) [2]: 30%
Total Cell Count [2]: 119
Population Apoptotic (%) [3]: 48%
Population Fragmented Nuclei (%) [3]: 28%
Population Healthy Nuclei (%) [3]: 42%
Population Hoechst High Intensity Objects (%) [3]: 30%
Population Membrane Permeable-Phenotype (%) [3]: 5%
Population Mitochondria Different-Phenotype (%) [3]: 52%
Population Mitotic Cells (%) [3]: 51%
Population Normal (%) [3]: 69%
Population Pyknosed Nuclei (%) [3]: 28%
Population Tubulin-Different-Phenotype (%) [3]: 84%
Total Cell Count [3]: 175
Population Apoptotic (%) [4]: 78%
Population Fragmented Nuclei (%) [4]: 21%
Population Healthy Nuclei (%) [4]: 57%
Population Hoechst High Intensity Objects (%) [4]: 11%
Population Membrane Permeable-Phenotype (%) [4]: 74%
Population Mitochondria Different-Phenotype (%) [4]: 98%
Population Mitotic Cells (%) [4]: 21%
Population Normal (%) [4]: 89%
Population Pyknosed Nuclei (%) [4]: 21%
Population Tubulin-Different-Phenotype (%) [4]: 98%
Total Cell Count [4]: 58
Population Apoptotic (%) [5]: 48%
Population Fragmented Nuclei (%) [5]: 28%
Population Healthy Nuclei (%) [5]: 44%
Population Hoechst High Intensity Objects (%) [5]: 11%
Population Membrane Permeable-Phenotype (%) [5]: 12%
Population Mitochondria Different-Phenotype (%) [5]: 10%
Population Mitotic Cells (%) [5]: 51%
Population Normal (%) [5]: 88%
Population Pyknosed Nuclei (%) [5]: 27%
Population Tubulin-Different-Phenotype (%) [5]: 45%
Total Cell Count [5]: 121
Population Apoptotic (%) [6]: 25%
Population Fragmented Nuclei (%) [6]: 16%
Population Healthy Nuclei (%) [6]: 70%
Population Hoechst High Intensity Objects (%) [6]: 7%
Population Membrane Permeable-Phenotype (%) [6]: 2%
Population Mitochondria Different-Phenotype (%) [6]: 38%
Population Mitotic Cells (%) [6]: 75%
Population Normal (%) [6]: 92%
Population Pyknosed Nuclei (%) [6]: 13%
Population Tubulin-Different-Phenotype (%) [6]: 19%
Total Cell Count [6]: 147
Population Apoptotic (%) [7]: 67%
Population Fragmented Nuclei (%) [7]: 21%
Population Healthy Nuclei (%) [7]: 49%
Population Hoechst High Intensity Objects (%) [7]: 39%
Population Membrane Permeable-Phenotype (%) [7]: 7%
Population Mitochondria Different-Phenotype (%) [7]: 40%
Population Mitotic Cells (%) [7]: 32%
Population Normal (%) [7]: 60%
Population Pyknosed Nuclei (%) [7]: 29%
Population Tubulin-Different-Phenotype (%) [7]: 63%
Total Cell Count [7]: 193
Population Apoptotic (%) [8]: 87%
Population Fragmented Nuclei (%) [8]: 14%
Population Healthy Nuclei (%) [8]: 64%
Population Hoechst High Intensity Objects (%) [8]: 7%
Population Membrane Permeable-Phenotype (%) [8]: 72%
Population Mitochondria Different-Phenotype (%) [8]: 98%
Population Mitotic Cells (%) [8]: 12%
Population Normal (%) [8]: 92%
Population Pyknosed Nuclei (%) [8]: 20%
Population Tubulin-Different-Phenotype (%) [8]: 98%
Total Cell Count [8]: 65
Population Apoptotic (%) [9]: 45%
Population Fragmented Nuclei (%) [9]: 43%
Population Healthy Nuclei (%) [9]: 36%
Population Hoechst High Intensity Objects (%) [9]: 14%
Population Membrane Permeable-Phenotype (%) [9]: 11%
Population Mitochondria Different-Phenotype (%) [9]: 2%
Population Mitotic Cells (%) [9]: 54%
Population Normal (%) [9]: 85%
Population Pyknosed Nuclei (%) [9]: 19%
Population Tubulin-Different-Phenotype (%) [9]: 47%
Total Cell Count [9]: 142
Population Apoptotic (%) [10]: 66%
Population Fragmented Nuclei (%) [10]: 44%
Population Healthy Nuclei (%) [10]: 52%
Population Hoechst High Intensity Objects (%) [10]: 11%
Population Membrane Permeable-Phenotype (%) [10]: 5%
Population Mitochondria Different-Phenotype (%) [10]: 1%
Population Mitotic Cells (%) [10]: 33%
Population Normal (%) [10]: 88%
Population Pyknosed Nuclei (%) [10]: 2%
Population Tubulin-Different-Phenotype (%) [10]: 55%
Total Cell Count [10]: 120
Population Apoptotic (%) [11]: 81%
Population Fragmented Nuclei (%) [11]: 28%
Population Healthy Nuclei (%) [11]: 50%
Population Hoechst High Intensity Objects (%) [11]: 48%
Population Membrane Permeable-Phenotype (%) [11]: 2%
Population Mitochondria Different-Phenotype (%) [11]: 46%
Population Mitotic Cells (%) [11]: 18%
Population Normal (%) [11]: 51%
Population Pyknosed Nuclei (%) [11]: 22%
Population Tubulin-Different-Phenotype (%) [11]: 78%
Total Cell Count [11]: 193
Population Apoptotic (%) [12]: 56%
Population Fragmented Nuclei (%) [12]: 27%
Population Healthy Nuclei (%) [12]: 52%
Population Hoechst High Intensity Objects (%) [12]: 55%
Population Membrane Permeable-Phenotype (%) [12]: 3%
Population Mitochondria Different-Phenotype (%) [12]: 48%
Population Mitotic Cells (%) [12]: 44%
Population Normal (%) [12]: 44%
Population Pyknosed Nuclei (%) [12]: 19%
Population Tubulin-Different-Phenotype (%) [12]: 72%
Total Cell Count [12]: 281
